Measured values: ChEMBL document CHEMBL4033794, “Discovery of Trifluoromethyl Glycol Carbamates as Potent and Selective Covalent Monoacylglycerol Lipase (MAGL) Inhibitors for Treatment of Neuroinflammation” (J Med Chem, 2018)
The source made the active and inactive calls. The rule behind the calls is not given here.

How the values were obtained:
Monoglyceride lipase = molecular target: T1, Monoglyceride lipase (Homo sapiens, UniProt Q99685); assay: Inhibition of recombinant human MAGL using fluorogenic-7HCA as substrate preincubated for 30 mins followed by substrate addition measured after 60 mins by fluorescence based assay
T1 sequence (Q99685 whole entry): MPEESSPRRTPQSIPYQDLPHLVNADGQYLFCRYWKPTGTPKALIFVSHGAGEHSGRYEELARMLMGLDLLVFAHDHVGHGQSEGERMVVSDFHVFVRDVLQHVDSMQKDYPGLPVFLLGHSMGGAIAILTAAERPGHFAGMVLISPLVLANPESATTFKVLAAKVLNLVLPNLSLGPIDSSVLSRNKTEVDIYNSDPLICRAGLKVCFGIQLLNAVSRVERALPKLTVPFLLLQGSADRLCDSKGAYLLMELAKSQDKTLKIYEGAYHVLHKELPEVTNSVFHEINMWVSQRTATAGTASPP

[1] = molecular target: T2, Fatty-acid amide hydrolase 1 (Homo sapiens, UniProt O00519); assay: Inhibition of recombinant human FAAH using fluorogenic arachidonoyl-AMC as substrate preincubated for 30 mins followed by substrate addition measured after 60 mins by fluorescence based assay
T2 sequence (O00519 whole entry): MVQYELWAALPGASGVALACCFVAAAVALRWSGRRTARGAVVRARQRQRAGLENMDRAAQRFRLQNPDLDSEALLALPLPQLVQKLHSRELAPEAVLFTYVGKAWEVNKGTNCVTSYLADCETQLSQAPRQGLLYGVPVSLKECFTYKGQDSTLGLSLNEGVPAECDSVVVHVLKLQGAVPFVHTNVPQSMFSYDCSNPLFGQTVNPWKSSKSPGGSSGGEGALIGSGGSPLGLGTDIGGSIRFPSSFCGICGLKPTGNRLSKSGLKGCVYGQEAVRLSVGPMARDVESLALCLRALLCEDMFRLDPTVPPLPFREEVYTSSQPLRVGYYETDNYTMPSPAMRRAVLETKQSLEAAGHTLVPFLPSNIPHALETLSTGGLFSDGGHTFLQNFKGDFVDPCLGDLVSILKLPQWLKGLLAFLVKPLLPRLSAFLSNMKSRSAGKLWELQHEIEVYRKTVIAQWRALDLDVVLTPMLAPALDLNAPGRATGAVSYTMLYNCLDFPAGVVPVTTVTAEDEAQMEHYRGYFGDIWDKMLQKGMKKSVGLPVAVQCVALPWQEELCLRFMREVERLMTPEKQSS
Summary of the method: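 Human recombinant FAAH (0.0125 U final) in 50 mM Tris pH 9.0, 1 mM EDTA, preincubated 30 min at room temperature with compound (30 μM to 0.3 nM final); arachidonoyl-AMC 5 μM added, 60 min reaction, read Ex/Em 355/460. Inhibition vs no-compound and full-inhibition controls; four-parameter fit; geometric mean of ≥3 experiments.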

[2] = Lipophilicity, log D of the compound by HPLC analysis; type: physicochemical
Summary of the method: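 LogD determined by an HPLC-based (eLogD) method.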

Homo sapiens = species: Homo sapiens; assay: Selectivity ratio of IC50 for recombinant human FAAH to IC50 for recombinant human MAGL
[3] = molecular target: T3, Monoglyceride lipase (Homo sapiens) (UniProt Q99685); assay: Inhibition of recombinant human MAGL assessed as Kintact to Ki ratio using fluorogenic-7HCA as substrate measured after 60 mins by fluorescence based assay
T3 sequence (whole entry): T1 sequence (Q99685 whole entry)
Summary of the method: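 Same MAGL fluorogenic setup (88 pM enzyme, 5 μM 7-HCA, HEPES pH 7.4 buffer) but substrate added immediately without preincubation; fluorescence read every minute to obtain progress curves across decreasing inhibitor concentrations; kobs derived per concentration and kinact/KI taken from plot of kobs versus concentration.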

[4] = Intrinsic clearance in human liver microsomes; type: ADME, microsome; conditions: read-out: CLH
Summary of the method: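 Substrate depletion in human liver microsomes; intrinsic clearance scaled to mL/min/kg.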

[5] = Lipophilicity, log D of the compound at pH 7.4 by shake flask method; type: physicochemical; conditions: buffer
Liver carboxylesterase 1 = molecular target: T4, Liver carboxylesterase 1 (Homo sapiens, UniProt P23141); assay: (§1) Inhibition of human CES1 at 10 uM; conditions: 10 µM
T4 sequence (P23141 whole entry): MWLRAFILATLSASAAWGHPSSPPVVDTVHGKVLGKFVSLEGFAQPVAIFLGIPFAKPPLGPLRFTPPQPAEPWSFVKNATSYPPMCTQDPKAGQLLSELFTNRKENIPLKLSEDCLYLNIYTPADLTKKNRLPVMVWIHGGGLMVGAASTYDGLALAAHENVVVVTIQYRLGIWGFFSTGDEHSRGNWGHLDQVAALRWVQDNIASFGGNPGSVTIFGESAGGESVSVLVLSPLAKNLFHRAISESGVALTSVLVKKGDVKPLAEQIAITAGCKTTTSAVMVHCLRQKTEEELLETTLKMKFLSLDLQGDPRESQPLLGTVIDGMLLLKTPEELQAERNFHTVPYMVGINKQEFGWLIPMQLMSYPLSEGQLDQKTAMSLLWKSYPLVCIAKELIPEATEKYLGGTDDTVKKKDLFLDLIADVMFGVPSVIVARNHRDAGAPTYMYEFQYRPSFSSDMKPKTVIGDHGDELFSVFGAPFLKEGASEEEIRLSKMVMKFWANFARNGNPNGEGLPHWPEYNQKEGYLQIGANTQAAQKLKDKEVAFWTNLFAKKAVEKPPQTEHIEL
Summary of the method: (§2)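 Panel of 42 human serine hydrolases, each exposed to inhibitor at 10 µM; activity expressed as percent inhibition.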

[6] = molecular target: T5, Monoacylglycerol lipase ABHD6 (Homo sapiens) (UniProt Q9BV23); assay: Inhibition of human ABHD6 at 10 uM; summary of the method: as §2
T5 sequence (whole entry): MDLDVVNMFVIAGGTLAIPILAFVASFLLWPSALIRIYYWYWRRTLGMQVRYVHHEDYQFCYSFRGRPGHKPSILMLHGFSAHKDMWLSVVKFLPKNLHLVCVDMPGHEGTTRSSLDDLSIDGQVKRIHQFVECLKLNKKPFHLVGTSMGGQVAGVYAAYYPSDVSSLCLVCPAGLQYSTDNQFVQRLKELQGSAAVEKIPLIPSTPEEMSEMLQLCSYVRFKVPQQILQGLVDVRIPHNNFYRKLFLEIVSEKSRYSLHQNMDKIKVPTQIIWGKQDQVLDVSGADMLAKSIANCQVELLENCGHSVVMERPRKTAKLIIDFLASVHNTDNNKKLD

Cocaine esterase = molecular target: T6, Cocaine esterase (Homo sapiens, UniProt O00748); assay: Inhibition of human CES2 at 10 uM; summary of the method: as §2
T6 sequence (O00748 whole entry): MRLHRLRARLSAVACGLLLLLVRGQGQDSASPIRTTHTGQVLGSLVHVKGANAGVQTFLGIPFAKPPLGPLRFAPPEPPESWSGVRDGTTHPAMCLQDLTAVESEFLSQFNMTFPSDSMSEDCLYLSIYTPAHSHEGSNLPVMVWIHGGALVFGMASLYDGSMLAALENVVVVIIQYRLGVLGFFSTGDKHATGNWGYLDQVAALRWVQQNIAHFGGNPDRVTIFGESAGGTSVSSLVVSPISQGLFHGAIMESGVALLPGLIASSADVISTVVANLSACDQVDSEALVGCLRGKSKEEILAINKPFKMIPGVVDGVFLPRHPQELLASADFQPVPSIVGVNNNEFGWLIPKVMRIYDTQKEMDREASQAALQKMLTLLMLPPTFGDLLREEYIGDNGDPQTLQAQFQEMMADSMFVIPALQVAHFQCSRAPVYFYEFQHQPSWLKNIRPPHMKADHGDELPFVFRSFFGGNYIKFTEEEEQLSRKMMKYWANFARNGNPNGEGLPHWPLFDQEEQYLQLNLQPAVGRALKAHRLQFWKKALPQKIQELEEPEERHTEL

[7] = molecular target: T7, Fatty-acid amide hydrolase 1 (Homo sapiens) (UniProt O00519); assay: Inhibition of human FAAH at 10 uM; summary of the method: as §2
T7 sequence (whole entry): T2 sequence (O00519 whole entry)

[8] = molecular target: T8, Fatty-acid amide hydrolase 2 (Homo sapiens) (UniProt Q6GMR7); assay: Inhibition of human FAAH2 at 10 uM; summary of the method: as §2
T8 sequence (whole entry): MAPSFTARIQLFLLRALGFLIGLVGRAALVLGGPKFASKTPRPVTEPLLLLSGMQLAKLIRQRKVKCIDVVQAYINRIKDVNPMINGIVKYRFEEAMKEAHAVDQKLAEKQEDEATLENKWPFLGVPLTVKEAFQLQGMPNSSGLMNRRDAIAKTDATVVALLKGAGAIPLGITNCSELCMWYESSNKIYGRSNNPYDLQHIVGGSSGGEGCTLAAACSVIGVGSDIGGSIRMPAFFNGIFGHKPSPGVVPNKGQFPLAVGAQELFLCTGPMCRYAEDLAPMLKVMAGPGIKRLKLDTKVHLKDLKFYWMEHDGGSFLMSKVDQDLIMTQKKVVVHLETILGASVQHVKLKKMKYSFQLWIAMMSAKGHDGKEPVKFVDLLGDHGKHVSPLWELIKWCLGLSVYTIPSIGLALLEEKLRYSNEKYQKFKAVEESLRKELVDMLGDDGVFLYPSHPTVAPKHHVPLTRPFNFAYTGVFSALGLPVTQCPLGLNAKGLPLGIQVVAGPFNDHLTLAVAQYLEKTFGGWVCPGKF

[9] = Kinetic solubility of the compound at pH 7.4; type: physicochemical; conditions: buffer, read-out: Kinetic_solubility
[10] = molecular target: T9, CES1 (liver carboxylesterase 1) (Homo sapiens, UniProt P23141); assay: as §1; summary of the method: as §2
T9 sequence (P23141 whole entry): T4 sequence (P23141 whole entry)

SMILES | IC50 (Monoglyceride lipase) | IC50 [1] | logD [2] | Ratio [3] | also measured
CC(OC(=O)N1C[C@@H]2[C@H](C1)[C@H]2c1ccn(-c2ccc(F)cc2)n1)C(F)(F)F (some centres not stated) | 242 nM | > 23000 nM | 4.8 | – | Ratio IC50 (Homo sapiens): > 95
O=C(O[C@H](CCO)C(F)(F)F)N1C[C@@H]2[C@H](C1)[C@H]2c1ccn(-c2ccc(F)cc2)n1 | 582 nM | > 12000 nM | 4.2 | 4570 M⁻¹ s⁻¹ | CLint scaled [4]: < 12 mL/min/kg
O=C(OCC(F)(F)F)N1C[C@@H]2[C@H](C1)[C@H]2c1ccn(-c2ccc(F)cc2)n1 | 445 nM | 970 nM | 4.2 | 103 M⁻¹ s⁻¹ | –
O=C(Oc1ccc([N+](=O)[O-])cc1)N1CCC(C(O)(c2ccc3c(c2)OCO3)c2ccc3c(c2)OCO3)CC1 | – | > 11000 nM | 5.1 | – | –
COC[C@@H](OC(=O)N1C[C@@H]2[C@H](C1)[C@H]2c1ccn(-c2ccc(F)cc2)n1)C(F)(F)F | 354 nM | 1940 nM | 4.2 | 110 M⁻¹ s⁻¹ | –
O=C(ON1C(=O)CCC1=O)N1C[C@@H]2[C@H](C1)[C@H]2c1ccn(-c2ccc(F)cc2)n1 | 46 nM | 3600 nM | – | 156 M⁻¹ s⁻¹ | logD [5]: 2.6; inhibition (INH) (Liver carboxylesterase 1): Not Active; inhibition [6]: inactive; inhibition (INH) (Cocaine esterase): Not Active; inhibition [7]: inactive; inhibition [8]: inactive
O=C(O[C@@H](CO)C(F)(F)F)N1C[C@@H]2[C@H](C1)[C@H]2c1ccn(-c2ccc(F)cc2)n1 | 890 nM | 26000 nM | 3.9 | – | CLint scaled [4]: < 8 mL/min/kg
O=C(OC(CO)C(F)(F)F)N1C[C@@H]2[C@H](C1)[C@H]2c1ccn(-c2ccc(F)cc2)n1 (some centres not stated) | 6 nM | 14000 nM | 3.9 | – | –
O=C(Oc1ccc([N+](=O)[O-])cc1)N1C[C@@H]2[C@H](C1)[C@H]2c1ccn(-c2ccc(F)cc2)n1 | 24 nM | 18 nM | – | 2880 M⁻¹ s⁻¹ | logD [5]: 4.2
O=C(OC(C(F)(F)F)C(F)(F)F)N1C[C@@H]2[C@H](C1)[C@H]2c1ccn(-c2ccc(F)cc2)n1 | 1 to 1.4 nM | 4300 nM | 5.6 | 41700 M⁻¹ s⁻¹ | Ratio IC50 (Homo sapiens): 3000 to 4300; solubility kinetic [9]: < 1 µM; inhibition at 10 µM [10]: 58%; inhibition [6]: 95%
O=C(OC[C@@H](O)C(F)(F)F)N1C[C@@H]2[C@H](C1)[C@H]2c1ccn(-c2ccc(F)cc2)n1 | 132 nM | > 30000 nM | 4 | 244 M⁻¹ s⁻¹ | CLint scaled [4]: 9.4 mL/min/kg
O=C(O[C@H](CF)C(F)(F)F)N1C[C@@H]2[C@H](C1)[C@H]2c1ccn(-c2ccc(F)cc2)n1 | 26 nM | 1900 nM | 4.3 | 1580 M⁻¹ s⁻¹ | Ratio IC50 (Homo sapiens): 73
